The source of these data is PubChem BioAssay AID1448 (The Scripps Research Institute Molecular Screening Center, 2008).

Hit rate of the full screen: of about 220,000 compounds, about 630 (0.29%) were called active.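 The calls were made as follows: active = activation above its plate's cutoff, the mean activation of the plate's test wells plus 3 SD (cut at about 12% in these data); inactive = the rest.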 This excerpt belongs to a sample that is enriched for actives.

Sequence of Mucolipin-3 (Homo sapiens) (Q8TDD5 whole entry, looked up): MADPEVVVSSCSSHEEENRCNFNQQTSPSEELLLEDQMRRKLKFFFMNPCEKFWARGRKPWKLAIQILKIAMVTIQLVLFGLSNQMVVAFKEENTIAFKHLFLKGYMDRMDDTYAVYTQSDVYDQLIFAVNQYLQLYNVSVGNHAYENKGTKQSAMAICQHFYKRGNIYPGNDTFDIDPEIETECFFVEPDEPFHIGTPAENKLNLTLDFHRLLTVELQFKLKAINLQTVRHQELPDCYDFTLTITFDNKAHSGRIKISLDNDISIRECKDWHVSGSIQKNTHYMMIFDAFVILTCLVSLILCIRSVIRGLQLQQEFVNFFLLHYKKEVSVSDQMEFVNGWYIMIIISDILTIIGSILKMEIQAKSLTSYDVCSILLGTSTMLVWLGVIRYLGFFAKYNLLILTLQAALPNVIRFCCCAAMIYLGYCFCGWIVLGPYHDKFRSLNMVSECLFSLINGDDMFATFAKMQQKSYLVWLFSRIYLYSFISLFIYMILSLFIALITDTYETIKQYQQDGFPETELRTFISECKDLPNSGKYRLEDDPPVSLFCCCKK

This assay addresses Mucolipin-3 (Homo sapiens) (UniProt Q8TDD5). The assay can be described thus: activators of mucolipin-3 cation channel – cell-based, HEK293 TRPML3-YFP, Fluo-8 calcium fluorescence, 3 µM, primary screen (AID 1448).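 Also: 0% = DMSO only wells and 100% = carbachol wells.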 The conditions noted are these: at 3 µM, stronger effect = higher value, 100% = the carbachol control signal. The essentials: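 Test system: HEK293 cells stably carrying human TRPML3-YFP; Doses: single dose, 3 µM final nominal compound, 0.3% DMSO final; Schedule: dye loading 1 h 37 °C then 30 min ambient, 125 s read; Technique: Fluo-8 calcium fluorescence; Benchmarks: high control carbachol 87 µM, low control DMSO.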
For the molecule `COc1cc(/C=N/Nc2nc3ccccc3s2)ccc1O`, the activation is -0.85% (inactive).
`O=C(Nc1ccccc1C(=O)O)c1cc(S(=O)(=O)N2CCCCC2)cs1`: the activation is -0.64% (inactive).
In the case of `Cc1nc(COc2cccc(Cl)c2)sc1C(=O)/C=C/N(C)C`, the activation was -0.16% (inactive).
In the case of `Cc1nonc1C1CCCN1Cc1nc(-c2ccc(F)cc2F)oc1C` (centres undefined), the activation is 0.58% (inactive).
`OCC(O)CN(c1ccccc1)c1ccccc1` (centres undefined): the activation was 0.25% (inactive).
For `CCC(C)(C)NC(=O)C(c1ccc(O)cc1)N(C(=O)Cn1nnc2ccccc21)c1ccc(NC(C)=O)cc1` (centres undefined), the activation was 0.14% (inactive).
Consider `COc1ccccc1N(CC(=O)N1CCCCC1)S(=O)(=O)c1ccccc1`, for which the activation is 162% (active).
With `O=C1NCC(=O)N(Cc2ccccc2)/C1=C/c1ccccc1`, the activation is 1.86% (inactive).
In the case of `c1ccc2c(C[n+]3csc4ccccc43)cccc2c1` it was 34.1% (active); in that of `c1csc(-c2nnc(COc3ccc4c(c3)OCO4)o2)c1`, 0.41% (inactive); in that of `Cc1onc(-c2ccccc2)c1C(=O)NNC(=S)NC(=O)c1ccc(F)cc1`, 1.79% (inactive).
In the case of `COCCNC(=S)N1CCN(C)CC1`, the activation is 0.99% (inactive).
The value for `Cc1ccc(C2=N/C(=C\c3ccc(OS(=O)(=O)c4ccc(C)cc4)cc3)C(=O)O2)cc1` was 0.55% (inactive); that for `O=C(CC(=O)Nc1ccc(Cl)c(Cl)c1)N/N=C/c1ccc(O)cc1` was 0.24% (inactive).
Regarding `N#C/C(=C/c1ccc(N2CCCCC2)o1)C(=O)NCCc1c[nH]c2ccccc12`, the activation was 15.6% (active).
With `CN1CCN(/N=C/c2ccc(-c3ccc([N+](=O)[O-])cc3)o2)CC1`, the activation was 4.1% (inactive).
Regarding `Cc1cccc(-n2cnc(C(=O)NNC(=S)Nc3ccccc3)c2)n1`, the activation is 0.89% (inactive).
`CCN(CC)C(=O)CC1(c2ccccc2OC)CCOC(C(C)C)C1` (centres undefined): the activation was 17.3% (active).
As to `Cc1nnc(C)c2c(C)n(N)c(C)c12`, the activation was 0.94% (inactive).
With `Cc1ccc(C(NC(=O)N2CCCC2)C(Cl)(Cl)Cl)cc1F` (centres undefined), the activation is -0.15% (inactive).
Regarding `CCOC(=O)CC1C(=O)NCCN1C(=O)COc1ccc(Br)cc1C` (centres undefined), the activation was -0.14% (inactive).
Consider `NS(=O)(=O)c1ccc(NC(=O)COC(=O)c2cc3ccccc3oc2=O)cc1`, for which the activation is 0.31% (inactive).
The value for `C[C@@H](NC(=O)OC(C)(C)C)c1nnc(S(=O)(=O)Cc2ccccc2)o1` was 1.12% (inactive).
Turning to `CCC(C(=O)Nc1ccc2c(c1)OCCO2)c1ccccc1` (centres undefined), the activation was -0.06% (inactive).
